Measurements published in ChEMBL document CHEMBL4152273, “Development of novel amino-quinoline-5,8-dione derivatives as NAD(P)H:quinone oxidoreductase 1 (NQO1) inhibitors with potent antiproliferative activities” (Eur J Med Chem, 2018).
The source made the active and inactive calls. The rule behind the calls is not given here.

Columns and labels:
[1] = Cytotoxicity against human KBVIN cells assessed as decrease in cell viability after 72 hrs in presence of free radical scavenger NAc by MTT assay; type: functional, cell-based; conditions: in the assay text read “SRB assay” for “MTT assay”
In short: (§1)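 NQO1 dependency: cells co-treated for 72 h with test compound plus […] or 40 mM N-acetylcysteine. Viability read by SRB: TCA fixation, 0.04% sulforhodamine B staining, acetic acid wash, dye solubilized in 10 mM Tris base, absorbance at 515 nm. Results given as IC50 or mean ± SD; three independent measurements.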

Homo sapiens [2] = organism: Homo sapiens; assay: Increase in ROS production in human KBVIN cells after 24 hrs in presence of H2O2 by DCFH-DA dye based flow cytometry; type: functional, cell-based
HeLa S3 [3] = assay: Increase in ROS production in human HeLaS3 cells after 24 hrs in presence of H2O2 by DCFH-DA dye based flow cytometry; type: functional, cell-based
Homo sapiens [4] = organism: Homo sapiens; assay: Induction of mitochondrial membrane potential loss in human KBVIN cells after 24 hrs by MITO-ID MP dye based assay; type: functional, cell-based
In short: (§2)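 Cells plated at 2.5 × 10^5/mL and treated with 0.01–5 μM, CCCP as positive control or DMSO vehicle for 24 h at 37 °C. MITO-ID MP dye loaded in the dark for 30 min at 37 °C, then fluorescence read at Ex 490 nm and Em 590 nm.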

[5] = Cytotoxicity against human KBVIN cells assessed as decrease in cell viability after 72 hrs in presence of NQO1 inhibitor dicoumarol by MTT assay; type: functional, cell-based; conditions: in the assay text read “SRB assay” for “MTT assay”; in short: as §1
HeLa S3 [6] = assay: Cytotoxicity against human HeLaS3 cells assessed as decrease in cell viability after 72 hrs in presence of free radical scavenger NAc by MTT assay; type: functional, cell-based; conditions: HeLa S3, 72 h, in the assay text read “SRB assay” for “MTT assay”; in short: as §1
HeLa S3 [7] = assay: Cytotoxicity against human HeLaS3 cells assessed as decrease in cell viability after 72 hrs in presence of NQO1 inhibitor dicoumarol by MTT assay; type: functional, cell-based; conditions: HeLa S3, 72 h, in the assay text read “SRB assay” for “MTT assay”; in short: as §1
HeLa S3 [8] = assay: Induction of mitochondrial membrane potential loss in human HeLaS3 cells after 24 hrs by MITO-ID MP dye based assay; type: functional, cell-based; in short: as §2
[9] = biological target: T1, NAD(P)H dehydrogenase [quinone] 1 (Homo sapiens, UniProt P15559); assay: Inhibition of NQO1 activity in human HeLaS3 cells incubated for 24 hrs measured every 20 secs for 5 mins; type: cell-based
[10] = biological target: T1, NAD(P)H dehydrogenase [quinone] 1; assay: Inhibition of NQO1 activity in human KBVIN cells incubated for 24 hrs measured every 20 secs for 5 mins; type: cell-based
HeLa S3 [11] = assay: Induction of apoptosis in human HeLaS3 cells assessed as decrease in Bcl-2 expression levels after 72 hrs by Western blot analysis; type: functional, cell-based
In short: (§3)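 Sub-confluent cells at 1.5 × 10^5/mL treated 72 h in DMEM with 10% FBS at the indicated doses or 0.1% DMSO vehicle. Lysates immunoblotted for Bax, Bcl-2 and caspase-3, detected with HRP secondary antibodies and chemiluminescence. Band densities normalized to β-actin by densitometry; mean ± SD of three separate experiments.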

HeLa S3 [12] = assay: Induction of apoptosis in human HeLaS3 cells assessed as increase in Bax expression levels after 72 hrs by Western blot analysis; type: functional, cell-based; in short: as §3
HeLa S3 [13] = assay: Induction of apoptosis in human HeLaS3 cells after 72 hrs by annexin V-FITC/PI dual staining based flow cytometry; type: functional, cell-based
In short: (§4)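 Cells cultured overnight, then exposed in triplicate to 0.2, 0.6 or 1.8 μM or vehicle for 72 h. Annexin V-positive percentage given as mean ± SD of three independent experiments.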

HeLa S3 [14] = assay: Induction of apoptosis in human HeLaS3 cells assessed as annexin V-positive cells at 1.8 uM after 72 hrs by annexin V-FITC/PI dual staining based flow cytometry relative to control; type: functional; in short: as §4
HeLa S3 [15] = assay: Induction of apoptosis in human HeLaS3 cells assessed as annexin V-positive cells at 0.6 uM after 72 hrs by annexin V-FITC/PI dual staining based flow cytometry relative to control; type: functional; in short: as §4
HeLa S3 [16] = assay: Induction of apoptosis in human HeLaS3 cells assessed as increase in caspase-3 cleavage at 0.2 to 1.8 uM after 72 hrs by Western blot analysis; type: functional, cell-based; in short: as §3
HeLa S3 [17] = assay: Induction of apoptosis in human HeLaS3 cells assessed as annexin V-positive cells at 0.2 uM after 72 hrs by annexin V-FITC/PI dual staining based flow cytometry relative to control; type: functional; in short: as §4
[18] = Cytotoxicity against human EEC assessed as decrease in cell viability after 72 hrs by MTT assay
In short: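 Endometrial epithelial cells maintained in RPMI-1640 with 10% FBS at 37 °C, 5% CO2. Exposed 72 h to the indicated concentrations, proliferation assessed by MTT; inhibition (%) reported as mean ± SD of three independent experiments.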

T1 sequence (P15559 whole entry): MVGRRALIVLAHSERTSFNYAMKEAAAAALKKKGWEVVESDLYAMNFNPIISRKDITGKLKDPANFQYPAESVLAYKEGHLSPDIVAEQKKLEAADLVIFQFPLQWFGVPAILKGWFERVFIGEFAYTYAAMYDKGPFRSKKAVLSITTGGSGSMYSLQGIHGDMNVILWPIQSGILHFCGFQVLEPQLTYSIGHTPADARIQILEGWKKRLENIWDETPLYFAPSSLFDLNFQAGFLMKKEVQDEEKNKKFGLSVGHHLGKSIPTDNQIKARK

CN1CCN(c2ccc(NC3=CC(=O)c4ncccc4C3=O)cc2)CC1
IC50 [1]: > 3000 nM
Activity (Homo sapiens [2]): Dose-dependent effect
Activity (HeLa S3 [3]): Dose-dependent effect
Activity (Homo sapiens [4]): Dose-dependent effect
IC50 [5]: > 3000 nM
IC50 (HeLa S3 [6]): > 3000 nM
IC50 (HeLa S3 [7]): > 3000 nM
Activity (HeLa S3 [8]): Dose-dependent effect

COC(=O)/C=C/c1cccc(CNC2=CC(=O)c3ncccc3C2=O)c1
Activity (Homo sapiens [2]): Dose-dependent effect
IC50 [9]: 5250 nM
Activity (HeLa S3 [3]): Dose-dependent effect
Activity (Homo sapiens [4]): Dose-dependent effect
IC50 [10]: 530 nM
Activity (HeLa S3 [8]): Dose-dependent effect

O=C1C=C(NCCc2c[nH]c3ccccc23)C(=O)c2ncccc21
Activity (Homo sapiens [2]): Dose-dependent effect
IC50 [9]: 6250 nM
Activity (HeLa S3 [3]): Dose-dependent effect
Activity (Homo sapiens [4]): Dose-dependent effect
IC50 [10]: 550 nM
Activity (HeLa S3 [8]): Dose-dependent effect

CN1CCN(c2ccc(NC3=CC(=O)c4cccnc4C3=O)cc2)CC1
IC50 [1]: > 3000 nM
Activity (Homo sapiens [2]): Dose-dependent effect
Activity (HeLa S3 [11]): Dose-dependent effect
Activity (HeLa S3 [12]): Dose-dependent effect
IC50 [9]: 440 nM
Activity (HeLa S3 [3]): Dose-dependent effect
Activity (HeLa S3 [13]): Dose-dependent effect
Activity (HeLa S3 [14]): 66.3%
Activity (Homo sapiens [4]): Dose-dependent effect
Activity (HeLa S3 [15]): 27.6%
IC50 [5]: > 3000 nM
Activity (HeLa S3 [16]): Active
IC50 (HeLa S3 [6]): > 3000 nM
IC50 (HeLa S3 [7]): > 3000 nM
IC50 [10]: 570 nM
Activity (HeLa S3 [17]): 12.8%
Activity [18]: Non-Toxic
Activity (HeLa S3 [8]): Dose-dependent effect
